Molecules are shown by their SMILES. pIC50: −log10 of the molar value.

Data set [1] deals with MV4-11. The data set can be described thus: Cytotoxicity against FLT3-dependent human MV4-11 cells after 72 hrs by MTT assay. It counts as functional, cell-based. The conditions noted are these: MV4-11, 72 h. In a few lines: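 Leukemia cells at 1−4 × 10⁴ per well were exposed to increasing inhibitor concentrations for 72 h at 37 °C. MTT was then added for 2−4 h, and cells were lysed with 20% acidified SDS. OD read at 570 nm. Viability relative to 0.1% DMSO controls; triplicate. MV4-11 grown in IMDM, others in RPMI 1640 or DMEM with 10% FBS.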
Background: Formazan colour is commonly taken as a measure of viable cells.

For the next data set, the system named is HCT-116. Put plainly: Cytotoxicity against FLT3-independent human HCT116 cells after 72 hrs by MTT assay. The data set is classed as functional, cell-based. The conditions noted are these: HCT-116, 72 h. In a few lines: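 Adherent lines at 2−5 × 10³ cells/well were allowed to settle 24 h, then the medium was replaced with serial inhibitor dilutions for 72 h. MTT was added for 2−4 h, followed by dissolution in 100% DMSO. OD read at 570 nm. Viability relative to 0.1% DMSO controls; triplicate. Grown in RPMI 1640 or DMEM with 10% FBS, 5% CO₂, 37 °C.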

Data set [2] concerns MV4-11. The data set can be described thus: Antitumor activity against human MV4-11 cells xenografted in NOD-SCID mouse assessed as tumor growth inhibition at 50 mg/kg, ip once daily for 21 days measured every 3 days. The conditions noted are these: MV4-11, ip, route intraperitoneal, read-out: GI. The data set is classed as functional. On the technique in general: Xenograft models place foreign cells or tissue in a host animal.

Data set [3] has as its target T1, Receptor-type tyrosine-protein kinase FLT3 (Homo sapiens, UniProt P36888).
T1 sequence (P36888 whole entry): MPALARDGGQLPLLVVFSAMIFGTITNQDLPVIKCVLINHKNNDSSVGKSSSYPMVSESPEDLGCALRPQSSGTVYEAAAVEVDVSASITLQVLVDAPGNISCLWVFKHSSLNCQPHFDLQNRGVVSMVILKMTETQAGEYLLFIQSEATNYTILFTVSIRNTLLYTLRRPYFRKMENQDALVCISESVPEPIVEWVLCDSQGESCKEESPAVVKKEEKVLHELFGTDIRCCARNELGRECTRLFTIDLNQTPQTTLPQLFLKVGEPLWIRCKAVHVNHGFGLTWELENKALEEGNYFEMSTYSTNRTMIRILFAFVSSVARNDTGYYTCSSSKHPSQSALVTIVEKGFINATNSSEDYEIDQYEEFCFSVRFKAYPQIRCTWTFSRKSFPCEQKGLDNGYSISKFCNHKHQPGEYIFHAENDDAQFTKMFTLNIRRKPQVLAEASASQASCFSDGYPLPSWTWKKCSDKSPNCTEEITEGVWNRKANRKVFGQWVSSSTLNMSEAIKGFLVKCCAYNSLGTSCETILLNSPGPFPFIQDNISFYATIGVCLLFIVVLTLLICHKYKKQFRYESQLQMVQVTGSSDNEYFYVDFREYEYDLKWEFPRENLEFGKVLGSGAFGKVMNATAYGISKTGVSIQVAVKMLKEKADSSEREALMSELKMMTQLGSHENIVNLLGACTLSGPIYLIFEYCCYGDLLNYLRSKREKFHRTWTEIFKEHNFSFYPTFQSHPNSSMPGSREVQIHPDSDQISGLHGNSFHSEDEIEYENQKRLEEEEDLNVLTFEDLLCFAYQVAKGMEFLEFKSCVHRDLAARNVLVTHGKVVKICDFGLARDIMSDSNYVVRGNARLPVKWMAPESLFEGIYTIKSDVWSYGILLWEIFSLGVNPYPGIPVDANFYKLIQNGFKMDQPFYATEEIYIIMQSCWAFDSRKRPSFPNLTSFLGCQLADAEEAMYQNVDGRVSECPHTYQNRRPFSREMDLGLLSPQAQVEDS
The data set can be described thus: Inhibition of human FLT3. In a few lines:
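Human FLT3 kinase assayed across a dose−response series at 200 μM ATP.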

A short description of data set [4]: Cmax in Sprague-Dawley rat at 40 mg/kg, ip. Set-up: dose 40 mg/kg, route intraperitoneal. The conditions noted are these: in vivo. It counts as ADME, organism-based. In a few lines:
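Male Sprague−Dawley rats (200−250 g), n = 3, fasted overnight, with a femoral-vein catheter for blood sampling. Single 40 mg/kg ip dose; plasma drug levels measured by LC-MS/MS.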

As usually defined, the pIC50 is the negative decadic logarithm of the IC50, by convention in mol/L. Low values mean a large IC50, high ones a small IC50. `COc1cc2ncnc(Sc3nc(C)c(CC(=O)Nc4ccc(NC(C)=O)cc4)s3)c2cc1OC`: the pIC50 is < 5.30 in the data set with MV4-11 [1] and < 5.00 in the data set on HCT-116.

For `C=CC(=O)Nc1nnc(Sc2ncnc3cc(OCCCN4CCOCC4)ccc23)s1`, the pIC50 in the data set with MV4-11 [1] was 5.22; in the data set with HCT-116, < 5.00.

With `COc1cc2ncnc(Sc3nccs3)c2cc1OCCCN1CCOCC1`, the pIC50 in the data set on MV4-11 [1] is 5.99; in the data set on HCT-116, < 5.00.

On to `COCCOc1cc2ncnc(Sc3nc(CC(=O)Nc4cc(C)cc(C)c4)cs3)c2cc1OCCOC`, for which the pIC50 was 5.04 in the data set on MV4-11 [1] and < 5.00 in the data set on HCT-116.

For `COc1cc2c(Sc3nccs3)ncnc2cc1OCCN1CCOCC1`, the pIC50 is 5.52 with MV4-11 [1] and < 5.00 in the data set with HCT-116.

Regarding `C=CC(=O)Nc1nnc(Sc2ncnc3cc(OCCOC)c(OCCOC)cc23)s1`, the pIC50 in the data set on MV4-11 [1] and in the data set with HCT-116 was < 5.00 throughout.

Take `COCCOc1cc2ncnc(Sc3nc(C)c(CC(=O)Nc4cc(C)cc(C)c4)s3)c2cc1OCCOC`: the results for the pIC50 with MV4-11 [1] and in the data set on HCT-116 were 6.20 and < 5.00, respectively.

With `COCCOc1cc2ncnc(Sc3nnc(NC(=O)Nc4ccc(C(F)(F)F)cc4)s3)c2cc1OCCOC`, the values for the pIC50 with MV4-11 [1] and with HCT-116 were 6.52 and < 5.00, respectively.

As to `COc1cc2ncnc(Sc3nccs3)c2cc1OCCN1CCOCC1`, the figures for the pIC50 in the data set on MV4-11 [1] and in the data set with HCT-116 were 5.53 and < 5.00, respectively.

Regarding `COCCOc1cc2ncnc(Sc3nc(CC(=O)Nc4cccc(C(F)(F)F)c4)cs3)c2cc1OCCOC`, the pIC50 in the data set with MV4-11 [1] was 6.08; in the data set with HCT-116, < 5.00.

Regarding `C#Cc1cccc(NC(=O)Nc2nnc(Sc3ncnc4cc(OCCOC)c(OCCOC)cc34)s2)c1`, the pIC50 in the data set on MV4-11 [1] was 8.30; in the data set with HCT-116 it was < 5.00. Besides, in the data set on MV4-11 [2], the inhibition in vivo at 50 mg/kg is < 50%.

As to `COCCOc1cc2ncnc(Sc3nnc(NC(C)=O)s3)c2cc1OCCOC`, the pIC50 in the data set with MV4-11 [1] is < 4.96; in the data set with HCT-116, < 5.00.

As to `O=C(Nc1cccc(Cl)c1)Nc1nnc(Sc2ncnc3cc(OCCCN4CCOCC4)ccc23)s1`, the negative-log IC50 (pIC50) in the data set on MV4-11 [1] is 7.92; in the data set with HCT-116 it was < 5.00.

Consider `COCCOc1cc2ncnc(Sc3nc(C)c(CC(=O)Nc4cccc(Cl)c4)s3)c2cc1OCCOC`, for which the pIC50 in the data set on MV4-11 [1] is 6.68; in the data set with HCT-116 it was < 5.00.

Take `COc1cc2ncnc(Sc3nc(C)c(CC(=O)Nc4cccc(Cl)c4)s3)c2cc1OC`: the pIC50 in the data set on MV4-11 [1] is 6.35; in the data set on HCT-116 it was < 5.00.

As for `COCCOc1cc2ncnc(Sc3nnc(NC(=O)Nc4ccc(C)cc4)s3)c2cc1OCCOC`, the pIC50 with MV4-11 [1] was 7.66; in the data set with HCT-116, < 5.00.

For the molecule `COc1cc2c(Sc3nccs3)ncnc2cc1OCCCN1CCOCC1`, the pIC50 in the data set with MV4-11 [1] is 5.94; in the data set on HCT-116, < 5.00.

As for `COCCOc1cc2ncnc(Sc3nc(C)c(CC(=O)Nc4nc5ccc(OC)cc5s4)s3)c2cc1OCCOC`, the pIC50 was 5.72 in the data set with MV4-11 [1] and < 5.00 in the data set with HCT-116.

For the molecule `COc1cc2ncnc(Sc3nc(C)c(CC(=O)NCc4ccc(Cl)cc4)s3)c2cc1OC`, the pIC50 in the data set on MV4-11 [1] and in the data set with HCT-116 was < 5.00 each time.

As to `COc1cc2ncnc(Sc3nccs3)c2cc1OCCN1CCCCC1`, the negative logarithm of the IC50 (pIC50) in the data set on MV4-11 [1] was 5.79; with HCT-116 it was < 5.00.

For the molecule `CCN(CC)CCNC(=O)c1c(C)[nH]c(/C=C2\C(=O)Nc3ccc(F)cc32)c1C` [SUNITINIB], the pIC50 in the data set on MV4-11 [1] was 8.52.

`COCCOc1cc2ncnc(Sc3nccs3)c2cc1OCCOC`: the figures for the pIC50 with MV4-11 [1] and with HCT-116 were 5.85 and < 5.00, respectively.

For `COc1cc2ncnc(Sc3nc(C)cs3)c2cc1OC`, the pIC50 is 5.43 with MV4-11 [1] and < 5.00 in the data set with HCT-116.

Regarding `COc1cc2ncnc(Sc3nccs3)c2cc1OCCCN(C)C`, the pIC50 in the data set on MV4-11 [1] is 5.95; with HCT-116, < 5.00.

In the case of `COCCOc1cc2ncnc(Sc3nc(C)c(CC(=O)NC4CC4)s3)c2cc1OCCOC`, the pIC50 in the data set with MV4-11 [1] was 5.62; with HCT-116, < 5.00.

Regarding `O=C(Nc1ccccc1)Nc1nnc(Sc2ncnc3cc(OCCCN4CCOCC4)ccc23)s1`, the values for the pIC50 with MV4-11 [1] and in the data set with HCT-116 were 8.00 and < 5.00, respectively.

In the case of `COc1cc2c(Sc3nccs3)ncnc2cc1OCCN1CCCC1`, the pIC50 was 5.80 in the data set on MV4-11 [1] and < 5.00 in the data set with HCT-116.

`COCCOc1cc2ncnc(Sc3nnc(NC(=O)Nc4cccc(Br)c4)s3)c2cc1OCCOC`: the pIC50 is 7.66 with MV4-11 [1] and < 5.00 in the data set with HCT-116.

In the case of `COc1cc2ncnc(Sc3nccs3)c2cc1OC`, the values for the negative-log IC50 (pIC50) (in data set [3]; in the data set with MV4-11 [1]; with HCT-116) were 8.15, 5.94 and < 5.00, respectively.

As for `COCCOc1cc2ncnc(Sc3nnc(NC(=O)Nc4cccc(Cl)c4)s3)c2cc1OCCOC`, the pIC50 was 7.70 in the data set with MV4-11 [1] and < 5.00 in the data set with HCT-116.

As for `COc1cc2ncnc(Sc3nncs3)c2cc1OC`, the pIC50 in data set [3] is 8.05; in the data set with MV4-11 [1], 5.92; with HCT-116, < 5.00.

For the molecule `COc1cc2c(N3CCN(C(=O)Nc4ccc(OC(C)C)cc4)CC3)ncnc2cc1OCCCN1CCCCC1` [TANDUTINIB], the pIC50 with MV4-11 [1] was 7.26.

For the molecule `COCCOc1cc2ncnc(Sc3nc(CC(=O)Nc4ccc(C(F)(F)F)cc4)cs3)c2cc1OCCOC`, the negative-log IC50 (pIC50) was 5.54 in the data set with MV4-11 [1] and < 5.00 in the data set with HCT-116.

As for `COc1cc2c(Sc3nccs3)ncnc2cc1OCCN1CCCCC1`, the pIC50 was 5.82 with MV4-11 [1] and < 5.00 in the data set with HCT-116.

On to `COCCOc1cc2ncnc(Sc3nc(CC(=O)Nc4cccc(Cl)c4)cs3)c2cc1OCCOC`, for which the results for the pIC50 in the data set on MV4-11 [1] and with HCT-116 were 5.49 and < 5.00, respectively.

Regarding `COc1cc2ncnc(Sc3nccs3)c2cc1OCCN1CCCC1`, the pIC50 with MV4-11 [1] is 5.91; in the data set on HCT-116 it was < 5.00.

Turning to `COCCOc1cc2ncnc(Sc3nc(C)c(CC(=O)Nc4cccc(C(F)(F)F)c4)s3)c2cc1OCCOC`, the pIC50 in the data set on MV4-11 [1] is 7.60; in the data set with HCT-116, < 5.00.

Regarding `COCCOc1cc2ncnc(Sc3nc(C)c(CC(=O)Nc4ccc(C(F)(F)F)cc4)s3)c2cc1OCCOC`, the figures for the negative-log IC50 (pIC50) in the data set with MV4-11 [1] and in the data set on HCT-116 were 7.57 and < 5.00, respectively.

Take `COc1cc2ncnc(Sc3nc(C)c(CC(=O)Nc4cccc(C(F)(F)F)c4)s3)c2cc1OC`: the pIC50 in the data set with MV4-11 [1] is 7.70; in the data set on HCT-116, < 5.00.

`COCCOc1cc2ncnc(Sc3nnc(NC(=O)Nc4cccc(F)c4)s3)c2cc1OCCOC`: the pIC50 in the data set on MV4-11 [1] was 6.40; in the data set on HCT-116, < 5.00.

For the molecule `COCCOc1cc2ncnc(Sc3nncs3)c2cc1OCCOC`, the figures for the pIC50 in the data set with MV4-11 [1] and with HCT-116 were 5.87 and < 5.00, respectively.

On to `COc1cc2ncnc(Sc3nc(C)c(CC(=O)Nc4cc(Cl)cc(Cl)c4)s3)c2cc1OC`, for which the pIC50 was 5.85 with MV4-11 [1] and < 5.00 in the data set with HCT-116.

By Cmax is commonly meant the maximum level reached in the sampled fluid or tissue. For `C#Cc1cccc(NC(=O)Nc2nnc(Sc3ncnc4cc(OCCCN5CCOCC5)ccc34)s2)c1`, the figures for the pIC50 (in data set [3]; in the data set with MV4-11 [1]; in the data set on HCT-116) were 8.22, 9.52 and < 5.00, respectively. Besides, the inhibition in vivo at 50 mg/kg with MV4-11 [2] was < 50%. In data set [4], this molecule yielded a Cmax of 2740 ng/mL.

The values are drawn from ChEMBL document CHEMBL2046280, “Discovery of the novel potent and selective FLT3 inhibitor 1-{5-[7-(3- morpholinopropoxy)quinazolin-4-ylthio]-[1,3,4]thiadiazol-2-yl}-3-p-tolylurea and its anti-acute myeloid leukemia (AML) activities in vitro and in vivo” (J Med Chem, 2012).
